From ChEMBL document CHEMBL4334444, “Studies of Jatrogossone A as a Reactive Oxygen Species Inducer in Cancer Cellular Models” (J Nat Prod, 2019)
Activity calls are given as the source filed them. The rule behind the calls is not given here.

Legend:
KOPN-8 [1] = experiment: Cell cycle arrest in human KOPN8 cells assessed as increase in accumulation at S phase at 2 uM incubated for 24 hrs by propidium iodide staining based flow cytometric analysis; type: functional
Summary of the method: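 KOPN-8 cells plated at 1.00 × 10^6 cells/plate and held 12 h at 37 °C in 5% CO2, then treated for 24 h. Cells were fixed in cold methanol, RNase-treated and stained with PI (50 μg/mL). Cell-cycle distribution by flow cytometry, with DMSO as vehicle control.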

KOPN-8 [2] = experiment: Induction of apoptosis in human KOPN8 cells assessed as increase in cleaved PARP 1 level at 10 uM by Western blot analysis; type: functional, cell-based
Summary of the method: (§1)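 Western blot of KOPN-8 and MCF-7 lysates made in RIPA-type buffer (Tris pH 7.5, Triton X-100, deoxycholate, SDS) with protease and phosphatase inhibitors. 30 μg protein per lane was run on 4–12% Bis-Tris SDS-PAGE and transferred to nitrocellulose. Blots were probed for cleaved caspase-7 and PARP-1 and detected with IR-dye secondaries. Menadione served as positive control: 10 μM in KOPN-8, 30 μM in MCF-7. Blots are representative of three independent experiments.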

U2OS [3] = experiment: Induction of ROS generation in human U2OS cells at 10 to 30 uM incubated for 1 hr by CellROX green reagent based fluorescence assay; type: functional, cell-based
Summary of the method: (§2)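 CellROX green assay in MCF-7 or U2OS cells. Cells were exposed to test compound for 1 h at 37 °C alongside 0.5% DMSO (negative control) and menadione 10–30 μM (positive control), with or without NAC (50–500 μM) as scavenger. CellROX was then added at 5 μM final for 30 min. Cells were PBS-washed, fixed in 4% paraformaldehyde for 15 min, and fluorescence read at 535 nm.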

MCF7 [4] = experiment: Induction of apoptosis in human MCF7 cells assessed as increase in cleaved caspase 7 level at 30 uM by Western blot analysis; type: functional, cell-based; summary of the method: as §1
MCF7 [5] = experiment: Induction of apoptosis in human MCF7 cells assessed as increase in cleaved PARP 1 level at 30 uM by Western blot analysis; type: functional, cell-based; summary of the method: as §1
U2OS [6] = experiment: Induction of ROS generation in human U2OS cells at 10 to 30 uM incubated for 1 hr in presence of NAC by CellROX green reagent based fluorescence assay; type: functional, cell-based; summary of the method: as §2
MCF7 [7] = experiment: Induction of ROS generation in human MCF7 cells at 10 to 30 uM incubated for 1 hr in presence of NAC by CellROX green reagent based fluorescence assay; type: functional, cell-based
Summary of the method: (§3)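 CellROX green ROS assay: cells exposed 1 h at 37 °C (30 μM) with DMSO 0.5% (v/v) negative control, menadione 10 μM positive control, ± NAC (100 μM per figure legend). CellROX green added at 5 μM final, 30 min more; washed, fixed in 4% paraformaldehyde 15 min, fluorescence read at 485 ex/535 em. Mean and SD of at least three experiments; two-way ANOVA.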

KOPN-8 [8] = experiment: Induction of apoptosis in human KOPN8 cells assessed as increase in cleaved caspase 7 level at 10 uM by Western blot analysis; type: functional, cell-based; summary of the method: as §1
MCF7 [9] = experiment: Induction of ROS generation in human MCF7 cells at 10 to 30 uM incubated for 1 hr by CellROX green reagent based fluorescence assay; type: functional, cell-based; summary of the method: as §3

Compound	Activity (KOPN-8 [1])	Activity (KOPN-8 [2])	Activity (U2OS [3])	Activity (MCF7 [4])	Activity (MCF7 [5])	Activity (U2OS [6])	Activity (MCF7 [7])	Activity (KOPN-8 [8])	Activity (MCF7 [9])
CN[C@@H]1C[C@H]2O[C@@](C)([C@@H]1OC)n1c3ccccc3c3c4c(c5c6ccccc6n2c5c31)C(=O)NC4	Active	–	–	–	–	–	–	–	–
CC1=CC(=O)c2ccccc2C1=O	–	Active	Active	Active	Active	inactive	inactive	Active	Active
